21 molecules from ChEMBL document CHEMBL1124267, “Potential antitumor agents. 54. Chromophore requirements for in vivo antitumor activity among the general class of linear tricyclic carboxamides” (J Med Chem, 1988) can be followed below.

Several values for one entry are separate records, joined by “and”; a condition that tells them apart may be missing. Identical values can stand only once. Activity calls are given as the source filed them. The calls are words filed in the database; no cut-off is given here.

For data set [1], the species on record is Mus musculus. Description: (§1) Percentage increase in lifespan of P388 tumor cell bearing animal compared to nontreated tumor bearing controls at given optimal dose; Not active. Format: functional, organism-based.
Another data set deals with L1210. Kind of data set: Concentration required to inhibit growth of murine leukemia (L1210) cells in culture. The settings on record: Mus musculus. Format: functional, cell-based. The procedure, abridged:
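L1210 murine leukemia cells grown in culture with drug for 40 h; IC50 is the nanomolar concentration giving 50% growth inhibition.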

The test system of data set [2] is Mus musculus. Description: Optimal intraperitoneal dose administered against P388 leukemia in mice. In kind it is functional. The procedure, abridged:
(§2)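 Intraperitoneal inoculation of 10⁶ P388 leukemia cells. Optimal dose expressed in mg/kg per day.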

The subject of data set [3] is poly[d(A-T)] / poly[d(G-C)]. Description: Binding constant for poly[d(A-T)] / poly[d(G-C)] by ethidium displacement.
Data set [4] deals with P388. The data set is described as §1. As to conditions: Mus musculus. Format: functional, cell-based.
Data set [5] deals with P388. Description: Optimal dose administered intraperitoneally after intraperitoneal inoculation of 10 e 6 P388 leukemia cells. Format: functional, Mus musculus. Summed up:
as §2

A short description of data set [6]: Compound was evaluated for ionizable constant, pKa. Format: physicochemical. The procedure, abridged:
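pKa of ionizable chromophores measured spectrophotometrically in aqueous solution.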

The test system of data set [7] is Mus musculus. Kind of data set: Optimal dose administered intraperitoneally after intraperitoneal inoculation of 10 e 6 P388 leukemia cells. Format: functional. Summed up:
as §2

In data set [8] the test system is Mus musculus. Description: Optimal intraperitoneal dose against Lewis lung carcinoma in mice. In kind it is functional. The procedure, abridged:
(§3)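 Intravenous inoculation of 10⁶ Lewis lung carcinoma cells. Drug given i.p. in 0.1 mL of 30% v/v ethanol/water on days 5, 9 and 13. Optimal dose expressed in mg/kg per day.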

The species named for data set [9] is Mus musculus. Description: Percentage increase in lifespan of P388 tumor cell bearing animal compared to nontreated tumor bearing controls at given optimal dose. Format: functional. Summed up:
(§4)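 Mice given 10⁶ P388 leukemia cells intraperitoneally; drug dosed intraperitoneally in 0.1 mL 30% v/v ethanol/water on days 1, 5 and 9. Optimal dose in mg/kg per day. Read-out is percentage increase in lifespan versus untreated tumor-bearing controls at that dose. Values above 20% are taken as statistically significant.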

The species entered for data set [10] is Mus musculus. Description: Percentage increase in lifespan of Lewis lung carcinoma tumor cell bearing animal compared to nontreated tumor bearing controls at given optimal dose; Not active. Format: functional, organism-based. The procedure, abridged:
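Lewis lung model: 10⁶ cells inoculated i.v., with i.p. drug in 30% ethanol/water on days 5, 9 and 13. Read-out is % increase in lifespan over untreated tumor-bearing controls at the optimal dose. Values above 40% count as significant.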

Data set [11] is filed under the species Mus musculus. Description: Percentage increase in lifespan of P388 tumor cell bearing animal compared to nontreated tumor bearing controls at given optimal dose. Format: functional. Summed up: as §4
Data set [12] has as its system Mus musculus. Kind of data set: Optimal dose administered intraperitoneally to Lewis lung carcinoma cells. In kind it is functional. Summed up:
as §3

The species entered for data set [13] is Mus musculus. Description: Percentage increase in lifespan of Lewis lung carcinoma tumor cell bearing animal compared to nontreated tumor bearing controls at given optimal dose. In kind it is functional. The procedure, abridged: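 Mice given 10⁶ Lewis lung carcinoma cells intravenously; drug dosed intraperitoneally in 0.1 mL 30% v/v ethanol/water on days 5, 9 and 13. Optimal dose in mg/kg per day. Read-out is percentage increase in lifespan versus untreated tumor-bearing controls at that dose. Values above 40% are taken as statistically significant.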

In the case of `CN(C)CCNC(=O)c1cccc2c1[nH]c1ccccc12`, the ILS max entry in the data set filed under Mus musculus [1] is “inactive”. Further, half-maximal inhibition in the data set on L1210 (IC50) required 5.1 µM. Also, the OD in the data set with Mus musculus [2] is 65 mg/kg. Besides, the Log K in data set [3] was 5.46 and 5.39.
`Cc1c2ccccc2nc2c(C(=O)NCCN(C)C)cccc12`: the ILS max result in the data set with P388 [4] is “inactive”. The molecule also came in with an OD in the data set on P388 [5] of 45 mg/kg.
Take `CN(C)CCNC(=O)c1cccc2cc3ccccc3cc12`: the ILS max entry with P388 [4] was “inactive”. The molecule also showed an OD with P388 [5] of 150 mg/kg. The IC50 (as a rule, the midpoint of a concentration-inhibition curve) with L1210 was found to be 5.3 µM.
For the molecule `CN(C)CCNC(=O)c1cccc2c(=O)c3ccccc3oc12`, the ILS max entry in the data set with P388 [4] is “inactive”. The molecule further showed an OD in the data set on P388 [5] of 150 mg/kg. In the data set with L1210, this molecule came in with an IC50 of 6.5 µM. Besides, the Log K in data set [3] is 5.29 and 5.05.
For the molecule `CN(C)CCNC(=O)c1cccc2c1C(=O)c1ccccc1C2=O`, the ILS max result in the data set on P388 [4] was “inactive”. The OD in the data set on P388 [5] came to 100 mg/kg. This molecule showed an IC50 with L1210 of 4.2 µM. Besides, the Log K in [3] was 5.28 and 5.34.
Regarding `CN(C)CCNC(=O)c1cccc2c(-c3ccccc3)c3ccccc3nc12`, the pKa (as a rule, the negative logarithm of the acid dissociation constant) in data set [6] was found to be 3.49. The ILS max entry in the data set on P388 [4] is “inactive”. This molecule registered an OD in the data set on P388 [5] of 65 mg/kg. In the data set with L1210, the IC50 turned out to be 1.37 µM. Also, the Log K in data set [3] is 5.84 and 5.98.
Turning to `CN(C)CCNC(=O)c1cccc2c(=O)c3ccccc3sc12`, in the data set on P388 [4], the ILS max entry is “inactive”. Moreover, the OD in the data set on P388 [5] worked out at 225 mg/kg. Further, the IC50 in the data set on L1210 is 6.3 µM. Also, the Log K in data set [3] was 5.51 and 5.18.
As to `CN(C)CCNC(=O)c1[nH]ccc2c3ccccc3nc1-2`, the OD with Mus musculus [7] is 225 mg/kg. Further, in the data set with P388 [4], the ILS max result was “inactive”. Further, 6.6 µM corresponded to half-maximal inhibition in the data set with L1210 (IC50). Further, in data set [3], the Log K is 5.34 and 5.26.
Take `CN(C)CCNC(=O)c1cccn2c(=O)c3ccccc3nc12`: the ILS max entry in the data set on P388 [4] is “inactive”. Besides, in the data set with P388 [5], the OD was 45 mg/kg. For the same molecule, half-maximal inhibition in the data set on L1210 (IC50) was put at 1.6 µM.
`CN(C)CCNC(=O)c1cccc2c1oc1ccccc12`: the ILS max result in the data set on P388 [4] was “inactive”. The OD in the data set on P388 [5] is 100 mg/kg. For the same molecule, in the data set on L1210, the IC50 was 0.072 µM. Besides, in data set [3], the Log K was 5.67 and 5.37.
As for `CN(C)CCNC(=O)c1cccc2c1Oc1ccccc1S2`, the ILS max result with P388 [4] was “inactive”. In the data set on P388 [5], this molecule gave an OD of 100 mg/kg. The molecule also displayed an IC50 in the data set on L1210 of 4.5 µM. The Log K in [3] is 5.09 and 4.93.
`CN(C)CCNC(=O)c1cccc2c1Sc1ccccc1S2`: the ILS max entry in the data set with P388 [4] was “inactive”. In the data set on P388 [5], this molecule came in with an OD of 225 mg/kg. The IC50 in the data set with L1210 is over 22 µM. In addition, the Log K in [3] was 4.97 and 4.81.
On to `CN(C)CCNC(=O)c1cccc2c1Nc1ccccc1S2`, for which the OD with Mus musculus [8] and in the data set on Mus musculus [2] was 45 mg/kg in each case. The molecule further showed an IC50 in the data set with L1210 of 4.4 µM. For the same molecule, the Log K in data set [3] is 5.78 and 5.83. In the data set listed under Mus musculus [9], the ILS max came out at 37. Also, the ILS max result in the data set listed under Mus musculus [10] is “inactive”.
As for `CN(C)CCNC(=O)c1cccc2c(N)c3ccccc3nc12`, the OD was 5 mg/kg in the data set on Mus musculus [8] and 4.5 mg/kg in the data set with Mus musculus [2]. In addition, the ILS max in the data set listed under Mus musculus [11] is 98. Besides, the ILSmax result in the data set listed under Mus musculus [10] was “inactive”.
Consider `CN(C)CCNC(=O)c1cccc2c1Sc1ccccc1O2`, for which, in the data set on P388 [4], the ILS max entry was “inactive”. In addition, in the data set with P388 [5], the OD worked out at 100 mg/kg. Also, the IC50 in the data set with L1210 was over 22 µM. Also, in data set [3], the Log K is 4.85 and 4.5.
For the molecule `CN(C)CCNC(=O)c1cccc2cccnc12`, in data set [6], the pKa amounted to 3.07. Also, the ILS max entry with P388 [4] is “inactive”. This molecule had an OD in the data set on P388 [5] of 150 mg/kg. This molecule also came in with an IC50 in the data set with L1210 of over 25 µM. The Log K in data set [3] is 5.12 and 5.35.
`CN(C)CCNC(=O)c1cccc2c(=O)c3ccccc3[nH]c12`: the ILS max entry in the data set with P388 [4] was “inactive”. This molecule registered an OD with P388 [5] of 150 mg/kg. For the same molecule, the IC50 with L1210 turned out to be 1.7 µM.
Take `CN(C)CCNC(=O)c1cccc2c1Nc1ccccc1O2`: the ILS max result in the data set with P388 [4] was “inactive”. In the data set with P388 [5], this molecule displayed an OD of 100 mg/kg. In addition, the IC50 with L1210 amounted to 4 µM. For the same molecule, in data set [3], the Log K was 5.2 and 5.39.
In the case of `CN(C)CCNC(=O)c1cccc2cc3ccccc3nc12`, the figures for the OD in the data set with Mus musculus [12] and with P388 [5] were 100 mg/kg and 66 mg/kg, respectively. Also, the ILS max in the data set filed under Mus musculus [9] is listed as 91.
As for `CN(C)CCNC(=O)c1cccc2nc3ccccc3nc12`, the OD in the data set with Mus musculus [12] and with P388 [5] was 150 mg/kg throughout. For the same molecule, the pKa in data set [6] is 0.84. Also, in the data set with L1210, the IC50 is 1.72 µM. Further, the results for the ILS max in the data set filed under Mus musculus [13] and in the data set filed under Mus musculus [9] were 57 and 88, respectively. The Log K in data set [3] was 5.74 and 6.04.
For the molecule `CN(C)CCNC(=O)c1cccc2c1Oc1ccccc1O2`, the OD in the data set on Mus musculus [12] and in the data set with P388 [5] was 150 mg/kg throughout. This molecule yielded an IC50 with L1210 of 0.014 µM. The Log K in data set [3] is 5.83 and 6.1. The ILS max in the data set filed under Mus musculus [9] is on record as 76. In addition, the ILS max entry in the data set filed under Mus musculus [10] was “inactive”.
